Measured values taken from ChEMBL document CHEMBL1629690, “Development of hexadecyloxypropyl tenofovir (CMX157) for treatment of infection caused by wild-type and nucleoside/nucleotide-resistant HIV” (Antimicrob Agents Chemother, 2010).

How the values were obtained:
PBMC [1] = assay: Cellular uptake in PHA/IL-2-stimulated human PBMC at 1 uM assessed as TFV-monophosphate level after 24 hrs by MS/MS analysis; type: ADME, cell-based
Procedure, shortened: (§1)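 PHA-stimulated (4 μg/ml PHA, 48 to 72 h; 20 U/ml rhIL-2) human PBMCs at 2 × 10^6 cells/ml in RPMI 1640 with 15% FBS, given tenofovir or prodrug (final 0.01 to 10 μM) for 24 h at 37°C. Cells washed three times in cold 0.9% NaCl, counted, and 1 × 10^7 cell aliquots pelleted. TFV, TFV-MP and TFV-PP were separated by ion-pairing reverse-phase LC and detected by positive-ion electrospray MS. Output is pmol per 10^6 cells.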

PBMC [2] = assay: Cellular uptake in PHA/IL-2-stimulated human PBMC at 1 uM assessed as TFV-diphosphate level after 24 hrs by MS/MS analysis; type: ADME, cell-based; procedure, shortened: as §1
PBMC [3] = assay: Cellular uptake in PHA/IL-2-stimulated human PBMC at 10 uM assessed as TFV-monophosphate after 24 hrs by MS/MS analysis; type: ADME, cell-based; procedure, shortened: as §1
PBMC [4] = assay: Cellular uptake in PHA/IL-2-stimulated human PBMC at 10 uM assessed as TFV-diphosphate after 24 hrs by MS/MS analysis; type: ADME, cell-based; procedure, shortened: as §1
CEM-SS = assay: Cytotoxicity against human CEM-SS cells after 24 hrs by XTT assay; type: cell-based
Procedure, shortened: (§2)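 Six-concentration growth-inhibition test: 10 to 0.032 μM for the prodrug and TDF, up to 100 μM for TFV, with Triton X-100 run in parallel. Cell lines were split 1:2 the day before and seeded at 5 × 10^3 to 2 × 10^4 cells/well, with adherent lines left overnight. Dendritic cells were derived with GM-CSF/IL-4 for 7 days, then LPS 10 ng/ml for 2 days. Viability was read by XTT.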

[5] = Cytotoxicity against human HuH7 cells after 24 hrs by XTT assay; type: cell-based; settings: huh-7, 24 h; procedure, shortened: as §2
HepG2 = assay: Cytotoxicity against human HepG2 cells after 24 hrs by XTT assay; type: cell-based; settings: hepg2, 24 h; procedure, shortened: as §2
[6] = tested on: Human immunodeficiency virus 1; assay: Antiviral activity against HIV1 7324-1 harboring reverse transcriptase 41L/67N/69N/70R/215F/219E mutant gene infected in human PBMC by ELISA; type: functional, organism-based; settings: Human immunodeficiency virus 1, 7324-1
Procedure, shortened: (§3)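 Fresh PBMCs pooled from at least two HIV- and HBV-seronegative donors, stimulated with PHA 4 μg/ml for 48–72 h and kept in rhIL-2 20 U/ml. Seeded at 5 × 10^4 cells/well and infected with RT-mutant HIV-1 clones at MOI ~0.1. Nine compound concentrations, triplicate wells, 7-day incubation. EC50 reported as mean ± SD of one to three independent experiments.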

[7] = tested on: Human immunodeficiency virus 1; assay: Antiviral activity against HIV1 7303-3 harboring reverse transcriptase 41L/44D/67N/69D/118I/210W/215Y mutant gene infected in human PBMC by ELISA; type: functional, organism-based; settings: Human immunodeficiency virus 1, 7303-3; procedure, shortened: as §3
[8] = tested on: Human immunodeficiency virus 1; assay: Antiviral activity against HIV1 52534-2 harboring reverse transcriptase 41L//74V/210W/215Y/184V/69SSS mutant gene infected in human PBMC by ELISA; type: functional, organism-based; settings: Human immunodeficiency virus 1, 52534-2; procedure, shortened: as §3
[9] = tested on: Human immunodeficiency virus 1; assay: Antiviral activity against HIV1 8415-2 harboring reverse transcriptase 65R/184V mutant gene infected in human PBMC by ELISA; type: functional, organism-based; settings: Human immunodeficiency virus 1, 8415-2; procedure, shortened: as §3
PBMC [10] = assay: Cellular uptake in human PBMC at 1 uM assessed as TFV-diphosphate level after 24 hrs by MS/MS analysis; type: ADME, cell-based
Procedure, shortened: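 Human PBMCs, unstimulated or PHA/IL-2-stimulated, at 2 × 10^6 cells/ml in RPMI 1640 with 15% FBS, exposed 24 h at 37°C to final 0.01, 0.1, 1.0 or 10 μM of the prodrug, or 1.0 or 10 μM tenofovir. After cold saline washes the cells were counted and 1 × 10^7-cell pellets made. TFV, TFV-MP and TFV-PP were measured by ion-pairing LC with positive-ion electrospray MS as pmol/10^6 cells.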

[11] = tested on: Human immunodeficiency virus 1; assay: Antiviral activity against HIV1 subtype B isolate 92TH026 infected in human PBMC after 48 to 72 hrs by MTS assay; type: functional, organism-based; settings: Human immunodeficiency virus 1, isolate 92TH026
Procedure, shortened: (§4)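 Fresh donor PBMCs, HIV- and HBV-seronegative, were stimulated with 4 μg/ml PHA for 48 to 72 h and kept on 20 U/ml rhIL-2. Cells pooled from at least two donors were seeded at 5 × 10^4 per well and infected at MOI ~0.1. Nine compound concentrations were run in triplicate wells for 7 days.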

[12] = tested on: Human immunodeficiency virus 1; assay: Antiviral activity against HIV1 subtype C isolate 92BR025 infected in human PBMC after 48 to 72 hrs by MTS assay; type: functional, organism-based; settings: Human immunodeficiency virus 1, isolate 92BR025; procedure, shortened: as §4
[13] = tested on: Human immunodeficiency virus 1; assay: Antiviral activity against HIV1 subtype D isolate 92UG024 infected in human PBMC after 48 to 72 hrs by MTS assay; type: functional, organism-based; settings: Human immunodeficiency virus 1, isolate 92UG024; procedure, shortened: as §4
[14] = tested on: Human immunodeficiency virus 1; assay: Antiviral activity against HIV1 subtype D isolate 92UG046 infected in human PBMC after 48 to 72 hrs by MTS assay; type: functional, organism-based; settings: Human immunodeficiency virus 1, isolate 92UG046; procedure, shortened: as §4
[15] = tested on: Human immunodeficiency virus 1; assay: Antiviral activity against HIV1 subtype E isolate 93TH073 infected in human PBMC after 48 to 72 hrs by MTS assay; type: functional, organism-based; settings: Human immunodeficiency virus 1, isolate 93TH073; procedure, shortened: as §4
[16] = tested on: Human immunodeficiency virus 1; assay: Antiviral activity against HIV1 subtype E isolate CMU06 infected in human PBMC after 48 to 72 hrs by MTS assay; type: functional, organism-based; settings: Human immunodeficiency virus 1, isolate CMU06; procedure, shortened: as §4
[17] = tested on: Human immunodeficiency virus 1; assay: Antiviral activity against HIV1 subtype F isolate 93BR029 infected in human PBMC after 48 to 72 hrs by MTS assay; type: functional, organism-based; settings: Human immunodeficiency virus 1, isolate 93BR029; procedure, shortened: as §4
[18] = tested on: Human immunodeficiency virus 1; assay: Antiviral activity against HIV1 subtype G isolate RU132 infected in human PBMC after 48 to 72 hrs by MTS assay; type: functional, organism-based; settings: Human immunodeficiency virus 1, isolate RU132; procedure, shortened: as §4
[19] = tested on: Human immunodeficiency virus 1; assay: Antiviral activity against HIV1 subtype G isolate G3 infected in human PBMC after 48 to 72 hrs by MTS assay; type: functional, organism-based; settings: Human immunodeficiency virus 1, isolate G3; procedure, shortened: as §4
[20] = tested on: Human immunodeficiency virus 1; assay: Antiviral activity against HIV1 group O isolate BCF02 infected in human PBMC after 48 to 72 hrs by MTS assay; type: functional, organism-based; settings: Human immunodeficiency virus 1, isolate BCF02; procedure, shortened: as §4
[21] = tested on: Human immunodeficiency virus 2; assay: Antiviral activity against HIV2 isolate CDC310342 infected in human PBMC after 48 to 72 hrs by MTS assay; type: functional, organism-based; settings: Human immunodeficiency virus 2, isolate CDC310342; procedure, shortened: as §4
PBMC [22] = assay: Cytotoxicity against human PBMC up to 1000 nM by MTS assay; type: cell-based
[23] = tested on: Human immunodeficiency virus 1; assay: Antiviral activity against HIV1 subtype A isolate 92UG029 infected in human MDM […] by MTS assay; type: functional, organism-based; settings: Human immunodeficiency virus 1, isolate 92UG029
[24] = tested on: Human immunodeficiency virus 1; assay: Antiviral activity against HIV1 subtype A isolate 92UG037 infected in human MDM […] by MTS assay; type: functional, organism-based; settings: Human immunodeficiency virus 1, isolate 92UG037
[25] = tested on: Human immunodeficiency virus 1; assay: Antiviral activity against HIV1 subtype B isolate ADA infected in human MDM […] by MTS assay; type: functional, organism-based; settings: Human immunodeficiency virus 1, isolate ADA
[26] = Cytotoxicity against human MDM up to 1000 nM by MTS assay; type: cell-based

**Q.** With `C[C@H](Cn1cnc2c(N)ncnc21)OCP(=O)(O)O` [TENOFOVIR ANHYDROUS] as the molecule, how does the Drug uptake (PBMC [1]; BLD = below limit of detection) read?
**A.** BLD

**Q.** And the Drug uptake (PBMC [2])?
**A.** 0.05 pmol/10^6 cells

**Q.** And the Drug uptake (PBMC [3]; BLD = below limit of detection)?
**A.** BLD

**Q.** What about the Drug uptake (PBMC [4]) of the same molecule?
**A.** 0.22 pmol/10^6 cells

**Q.** And the Activity (CEM-SS)?
**A.** Non-toxic

**Q.** And the Activity [5]?
**A.** Non-toxic

**Q.** And the Activity (HepG2)?
**A.** Non-toxic

**Q.** What about the EC50 [6] of the same molecule?
**A.** 6500 nM

**Q.** And the EC50 [7]?
**A.** > 8500 nM

**Q.** What about the EC50 [8] of the same molecule?
**A.** > 6500 nM

**Q.** What about the EC50 [9] of the same molecule?
**A.** 1000 nM

**Q.** And the Drug uptake (PBMC [10])?
**A.** 0.05 pmol/10^6 cells

**Q.** For `CCCCCCCCCCCCCCCCOCCCOP(=O)(O)CO[C@H](C)Cn1cnc2c(N)ncnc21` [TENOFOVIR EXALIDEX], which EC50 [11] is on record?
**A.** 1.5 nM

**Q.** What about the EC50 [12] of the same molecule?
**A.** 2.8 nM

**Q.** And the EC50 [13]?
**A.** 2.1 nM

**Q.** What about the EC50 [14] of the same molecule?
**A.** 2.1 nM

**Q.** What about the EC50 [15] of the same molecule?
**A.** 2.3 nM

**Q.** And the EC50 [16]?
**A.** 2.3 nM

**Q.** What about the EC50 [17] of the same molecule?
**A.** 2.7 nM

**Q.** And the Drug uptake (PBMC [1])?
**A.** 0.3 pmol/10^6 cells

**Q.** And the Drug uptake (PBMC [2])?
**A.** 1.7 pmol/10^6 cells

**Q.** What about the Drug uptake (PBMC [3]) of the same molecule?
**A.** 0.9 pmol/10^6 cells

**Q.** And the Drug uptake (PBMC [4])?
**A.** 5.5 pmol/10^6 cells

**Q.** And the Activity (CEM-SS)?
**A.** Non-toxic

**Q.** And the Activity [5]?
**A.** Non-toxic

**Q.** What about the Activity (HepG2) of the same molecule?
**A.** Non-toxic

**Q.** And the EC50 [18]?
**A.** 2.2 nM

**Q.** And the EC50 [19]?
**A.** 2.2 nM

**Q.** And the EC50 [20]?
**A.** 5 nM

**Q.** What about the EC50 [21] of the same molecule?
**A.** 3.5 nM

**Q.** And the Activity (PBMC [22])?
**A.** Non-toxic

**Q.** And the EC50 [23]?
**A.** 1.3 nM

**Q.** And the EC50 [24]?
**A.** 1.3 nM

**Q.** What about the EC50 [25] of the same molecule?
**A.** 3.1 nM

**Q.** And the Activity [26]?
**A.** Non-toxic

**Q.** What about the EC50 [6] of the same molecule?
**A.** 3.8 nM

**Q.** And the EC50 [7]?
**A.** 19 nM

**Q.** What about the EC50 [8] of the same molecule?
**A.** 9 nM

**Q.** What about the EC50 [9] of the same molecule?
**A.** 1.8 nM

**Q.** And the Drug uptake (PBMC [10])?
**A.** 0.22 pmol/10^6 cells

**Q.** For `Cc1cn([C@H]2C[C@H](N=[N+]=[N-])[C@@H](CO)O2)c(=O)[nH]c1=O` [ZIDOVUDINE], which EC50 [11] is on record?
**A.** 2 nM

**Q.** What about the EC50 [12] of the same molecule?
**A.** 4.9 nM

**Q.** What about the EC50 [13] of the same molecule?
**A.** 6.3 nM

**Q.** What about the EC50 [14] of the same molecule?
**A.** 6.3 nM

**Q.** And the EC50 [15]?
**A.** 5.5 nM

**Q.** And the EC50 [16]?
**A.** 5.5 nM

**Q.** What about the EC50 [17] of the same molecule?
**A.** 9.6 nM

**Q.** And the EC50 [18]?
**A.** 4.7 nM

**Q.** What about the EC50 [19] of the same molecule?
**A.** 4.7 nM

**Q.** What about the EC50 [20] of the same molecule?
**A.** 1.7 nM

**Q.** What about the EC50 [21] of the same molecule?
**A.** 9.3 nM

**Q.** And the Activity (PBMC [22])?
**A.** Non-toxic

**Q.** What about the EC50 [23] of the same molecule?
**A.** 1.2 nM

**Q.** What about the EC50 [24] of the same molecule?
**A.** 1.3 nM

**Q.** What about the EC50 [25] of the same molecule?
**A.** 2.7 nM

**Q.** And the Activity [26]?
**A.** Non-toxic

**Q.** What about the EC50 [6] of the same molecule?
**A.** 330 nM

**Q.** And the EC50 [7]?
**A.** 3000 nM

**Q.** And the EC50 [8]?
**A.** 350 nM

**Q.** What about the EC50 [9] of the same molecule?
**A.** 1.8 nM
